This series can be described thus: Toxicity liver stage against HepG2, at 10uM. It is filed as cell-based. Further details: test concentration 10 uM, cell line HepG2-A16-CD81EGFP. The conditions noted are these: human, HepG2-A16-CD81EGFP cells; read-out: INHIBITION
The essentials:
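Uninfected HepG2-A16-CD81EGFP cells, 3 × 10^3 per well, 1536-well, plated on prespotted compound at 10 μM final, parasite-free screening media added to match infected plates; puromycin 10 μM positive, DMSO 0.5% negative; run in parallel with 48 h PbLuc assay at 37 °C, 5% CO2; viability by CellTiter-Glo luminescence, normalized to controls.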

The structures appear in SMILES notation.

For the compound `CN1CCN(C[C@@H]2OC[C@H]3CN(Cc4ccsc4)CC[C@H]32)CC1`, the cytotoxicity at 10 µM was -11%.

For `Cc1cnc(N)nc1N1CCN(CCCO)CC1`, the cytotoxicity at 10 µM is 0.761%.

`Clc1cncc(NCc2cccc(OCCN3CCOCC3)c2)n1`: the cytotoxicity at 10 µM came out at 9.71%.

Consider `Cc1cccc(N2CCC3(CCN(C(=O)c4cccnc4)CC3)C2)n1`, for which the cytotoxicity at 10 µM is -0.482%.

Regarding `CSCc1nc(CNC(=O)C2CCCN(C(=O)N(C)C)C2)cs1` (stereo not drawn), the cytotoxicity at 10 µM is -3.99%.

`CCN1CCNC(=O)C12CCN(C(=O)c1ccccn1)CC2`: the cytotoxicity at 10 µM was -0.514%.

Take `COc1ccc(CC(=O)N2CC[C@@H]3[C@H](CC2)N(C)CCS3(=O)=O)cc1`: the cytotoxicity at 10 µM was -104%.

Turning to `CCn1ncc2c1C(COC)N(C(=O)Cc1cccs1)CC2` (stereo not drawn), the cytotoxicity at 10 µM is -109%.

On to `COCc1nc(C(=O)NS(=O)(=O)c2cc(Br)ccc2C)cs1`, for which the cytotoxicity at 10 µM is -1.66%.

`Cc1nc(CN(C)C(=O)C2CCC(=O)N(CCN(C)C)C2)cs1` (stereo not drawn): the cytotoxicity at 10 µM was 8.08%.

As for `CN(C)C(=O)COC[C@@]12CCC[C@@H]1CNC2`, the cytotoxicity at 10 µM is 0.903%.

For the compound `CC(C)Cc1nnc(SCC(=O)O)n1-c1ccc(F)cc1F`, the cytotoxicity at 10 µM was -6.13%.

For `COc1ccc(C(=O)NCCCNc2ncccn2)cc1F`, the cytotoxicity at 10 µM was -10.5%.

As for `Cc1ccc(F)c2c1CCCN2C(=O)c1cn(CC(=O)N(C)C)nn1`, the cytotoxicity at 10 µM is -0.367%.

`O=C(c1ccccc1C1CCNC1)N1CCC(N2CCC(O)CC2)CC1` (stereo not drawn): the cytotoxicity at 10 µM is -8.3%.

For `COc1ccc(-n2cc3[nH]c(=O)n(C(C)C)n3c2=O)cc1`, the cytotoxicity at 10 µM was 2.03%.

As to `Cc1cnn(CC(C)NCc2ccc(C#N)cc2)c1` (stereo not drawn), the cytotoxicity at 10 µM was -11.8%.

With `CC(C)N1CCC(N(C)c2ccnc(N(C)C)n2)CC1`, the cytotoxicity at 10 µM was -3.3%.

On to `NC(=O)C1CCCN(C(=O)c2cccc(OCc3cscn3)c2)C1` (stereo not drawn), for which the cytotoxicity at 10 µM was -7.98%.

In the case of `Cc1cccc(C(=O)N2CCCC(c3noc(C)n3)C2)n1` (stereo not drawn), the cytotoxicity at 10 µM was -19.9%.

With `CCn1nc2c(cc1=O)CN(Cc1nc(C)c3ccccc3n1)CC2`, the cytotoxicity at 10 µM is -9.35%.

As for `O=C(Nc1cnn(CCN2CCOCC2)c1)c1cc(F)ccc1F`, the cytotoxicity at 10 µM is -8.8%.

In the case of `CCC1CCC(CNC(=O)c2c[nH]c(=O)c(Cl)c2)CC1` (stereo not drawn), the cytotoxicity at 10 µM was -8.46%.

Regarding `O=C1CCCN1Cc1ncn2c1CN(C(=O)Cc1cccs1)CCC2`, the cytotoxicity at 10 µM amounted to 5.26%.

As for `CC(O)CN1CCN(C(=O)CN(C)c2cnccn2)CC1` (stereo not drawn), the cytotoxicity at 10 µM was found to be 2.53%.

On to `CCOCC(=O)N1CCC2(CC1)COCCN2CCOC`, for which the cytotoxicity at 10 µM is 8.37%.

As to `CCC(CC)c1nnc(NC(=O)NC(C)Cn2cccn2)s1` (stereo not drawn), the cytotoxicity at 10 µM was 3.91%.

`COc1cccc(-c2nnn(C3CCN(CC(F)(F)F)C3=O)n2)c1` (stereo not drawn): the cytotoxicity at 10 µM was 3.34%.

On to `COc1ccc(CN(Cc2cc(C)no2)C2CC2)cc1`, for which the cytotoxicity at 10 µM was -3.71%.

On to `Cc1nc(-c2ccoc2)n(CC(=O)NCC(C)C)c1C`, for which the cytotoxicity at 10 µM is -1.49%.

Turning to `O=C([C@H]1CCCO1)N1CCC2(CCCN(CCOc3ccccc3)C2)C1` (stereo partly drawn), the cytotoxicity at 10 µM was -3.25%.

Consider `Cc1ccc(C(=O)N2CCN(C(=O)NC(C)Cn3ccnc3)CC2)o1` (stereo not drawn), for which the cytotoxicity at 10 µM was -1.47%.

As to `CCn1cnnc1CNC(=O)N1CCOC(c2ccccc2Cl)C1` (stereo not drawn), the cytotoxicity at 10 µM is 9.32%.

For the compound `CC(C1CC1)N(CC(=O)NC(=O)NC1CC1)C1CC1` (stereo not drawn), the cytotoxicity at 10 µM was 4.84%.

`Cc1oc(C(=O)O)cc1S(=O)(=O)Nc1cccc(Cl)c1F`: the cytotoxicity at 10 µM is -5.99%.

In the case of `CCOCc1nnc(NCc2cccc(C)c2)o1`, the cytotoxicity at 10 µM came to 16.3%.

For `Cc1ccc(CN2CC[C@@H](NC(=O)c3cccnc3)[C@H](O)C2)s1`, the cytotoxicity at 10 µM was -2.68%.

Regarding `Cc1nnc([C@]23COC[C@H]2CN(Cc2cnn(C)c2)C3)o1`, the cytotoxicity at 10 µM is -3.77%.

As to `CCc1cnc2c(c1NCc1cccc(OC)c1)c(=O)n(C)c(=O)n2C`, the cytotoxicity at 10 µM turned out to be 24.8%.

On to `Cc1c(C(=O)NCCC(=O)N2CCCC2)cccc1-c1ccccn1`, for which the cytotoxicity at 10 µM came to 1.39%.

Consider `CCOCCN1CCN(CC(O)c2cc(Cl)ccc2Cl)CC1` (stereo not drawn), for which the cytotoxicity at 10 µM is 0.858%.

On to `O=C([C@H]1C[C@H]2[C@H](CCN2Cc2cccs2)O1)N1CCOCC1`, for which the cytotoxicity at 10 µM came to 0.582%.

In the case of `CS(=O)(=O)c1ccc(-c2nc(C(=O)N3CCCC3)n3ccccc23)cc1`, the cytotoxicity at 10 µM worked out at 6%.

Consider `CCn1c(=O)c2sccc2n(CC(=O)Nc2cccc(Cl)c2)c1=O`, for which the cytotoxicity at 10 µM worked out at 0.115%.

Consider `CCOc1ccc2[nH]c(=O)c(CN3CCC(n4cnnc4)CC3)cc2c1`, for which the cytotoxicity at 10 µM was -0.966%.

For `CO[C@H]1CN(Cc2nc3ccccc3n2C)C[C@@]12CCCO2`, the cytotoxicity at 10 µM worked out at 4.32%.

On to `NC(=O)c1cc(NC(=O)NCCc2cc(F)cc(F)c2)ccc1F`, for which the cytotoxicity at 10 µM is -9.58%.

Turning to `Cc1cc(C(=O)NC(C)Cc2ccccc2Cl)n(C)n1` (stereo not drawn), the cytotoxicity at 10 µM is 2.8%.

For the compound `Cc1nn(C)c2cnn(C(C)C(=O)NCc3cccnc3)c12` (stereo not drawn), the cytotoxicity at 10 µM is 9.77%.

Consider `CCCc1nnsc1C(=O)NCC(O)c1ccc(SC)cc1` (stereo not drawn), for which the cytotoxicity at 10 µM worked out at 1.71%.

For the compound `CC(O)CN1CCc2[nH]nc(C(c3ccccc3)c3ccccc3)c2C1` (stereo not drawn), the cytotoxicity at 10 µM is -0.481%.

As for `CCn1ccnc1CN1CCN(CC(=O)NC(=O)NC2CC2)CC1`, the cytotoxicity at 10 µM was -3.3%.

As for `CCCSCC(=O)NS(=O)(=O)c1ccc2c(c1)OCCO2`, the cytotoxicity at 10 µM is -9.78%.

Regarding `CN(CCc1cccs1)C(=O)Nc1cnn(CC2CCCO2)c1` (stereo not drawn), the cytotoxicity at 10 µM is -2.66%.

With `Cc1nc([C@@H]2C[C@@H]3CCN(C(=O)Cc4cccs4)C[C@H]3O2)no1`, the cytotoxicity at 10 µM was 3.27%.

As to `COC(=O)C(NC(=O)c1ccc(N(C)C)nc1)c1ccccc1` (stereo not drawn), the cytotoxicity at 10 µM was determined as 4.15%.

As to `O=C(CCS(=O)(=O)C1CCCC1)NCCc1cccc(O)c1`, the cytotoxicity at 10 µM was -3.09%.

As to `N#Cc1cnc2ccccc2c1N1CCNCC1`, the cytotoxicity at 10 µM is -1.86%.

For `CC(O)(CNS(=O)(=O)Cc1ccon1)c1ccsc1` (stereo not drawn), the cytotoxicity at 10 µM was found to be 2.76%.

As to `O=S(=O)(N1CCCCCC1)N1CCc2sccc2C1`, the cytotoxicity at 10 µM is -5.6%.

As to `CN(Cc1ccc(Cl)c(F)c1)C(=O)c1ccncc1F`, the cytotoxicity at 10 µM is 3.31%.

`CSCC(CCO)NC(=O)c1cccc(Cl)c1F` (stereo not drawn): the cytotoxicity at 10 µM stood at 19%.

Take `Cc1ccc2c(n1)N(C)CCN(Cc1cnn(C)c1)C2`: the cytotoxicity at 10 µM was 3.04%.

For the compound `CCN(CC1CCOC1)C(=O)c1cn2ccc(C)cc2n1` (stereo not drawn), the cytotoxicity at 10 µM was determined as 1%.

With `Cc1noc(C)c1CSCc1csc(CS(C)(=O)=O)n1`, the cytotoxicity at 10 µM was -17%.

Consider `COCCCNC(=O)CN(C)C(=O)c1ccc(-n2cccc2)cc1O`, for which the cytotoxicity at 10 µM is -13.5%.

For `CC(O)CN1CCC(CN(C)Cc2cc(C#N)ccc2F)CC1` (stereo not drawn), the cytotoxicity at 10 µM stood at 2.05%.

Consider `CCOc1ccc(CN2C(=O)CC(C)(C(C)C)C2=O)nc1` (stereo not drawn), for which the cytotoxicity at 10 µM was -5.51%.

For the compound `COc1ccc(OCCN2CCC(N3CCNC3=O)CC2)cc1`, the cytotoxicity at 10 µM came out at 29.5%.

Take `CN(Cc1ccc(C#N)cc1)C(=O)c1ccn(C)c(=O)c1`: the cytotoxicity at 10 µM is -2.81%.

For the compound `c1csc(CN2CCC3(CCOCC3COCC3CC3)CC2)n1` (stereo not drawn), the cytotoxicity at 10 µM came to 5.02%.

Turning to `CC(=O)Nc1ccc(-n2ccc3nc(N4CCCC4)ncc3c2=O)cc1`, the cytotoxicity at 10 µM stood at 2.24%.

Take `CC(NC(=O)N1CCSC(C)(C)C1)c1noc(-c2ccccc2)n1` (stereo not drawn): the cytotoxicity at 10 µM is -22.3%.

With `COc1ncccc1C(=O)N1CC[C@]2(C[C@@H](Oc3cccnc3)CO2)C1`, the cytotoxicity at 10 µM was determined as 4.43%.

For the compound `O=C1CC(c2ccccc2)C2(CCN(C(=O)c3ccncc3F)CC2)N1` (stereo not drawn), the cytotoxicity at 10 µM was -76.9%.

Turning to `O=C(NCC1CC(=O)N(CCc2ccccc2)C1)c1ccc[nH]1` (stereo not drawn), the cytotoxicity at 10 µM is -0.553%.

`COc1ncccc1NC(=O)c1cccc(C)n1`: the cytotoxicity at 10 µM came out at 2.3%.

In the case of `Cc1ccsc1CNC(=O)CSc1nnc[nH]1`, the cytotoxicity at 10 µM was -0.655%.

With `CC(NCCCn1cccn1)c1ccc(N2CCCS2(=O)=O)cc1` (stereo not drawn), the cytotoxicity at 10 µM is -0.828%.

As to `CCC(=O)NC(CC)c1ccccc1C` (stereo not drawn), the cytotoxicity at 10 µM was found to be 5.14%.

As for `Cc1cc(NC(=O)CN2CCc3nn(C)c(=O)cc3C2)on1`, the cytotoxicity at 10 µM was -1.45%.

For `COCCCN1CCCC12CCN(c1ncccn1)CC2`, the cytotoxicity at 10 µM came out at 2.87%.

On to `CC(=O)N1CCN(CCNS(=O)(=O)c2cc(F)cc(F)c2)CC1`, for which the cytotoxicity at 10 µM stood at 7.24%.

For the compound `Cn1ccnc1C1CCN(C(=O)COCC(F)(F)C(F)F)CC1`, the cytotoxicity at 10 µM was -45.2%.

As to `CS(=O)(=O)c1ccc(NCc2ccccc2)cn1`, the cytotoxicity at 10 µM was determined as 13.2%.

In the case of `N#Cc1cccc(CS(=O)(=O)NC(Cc2ccccc2)C(N)=O)c1` (stereo not drawn), the cytotoxicity at 10 µM was 9.16%.

With `CCCS(=O)(=O)N1C[C@@H](Oc2ccccn2)[C@H]2OCCC[C@H]21`, the cytotoxicity at 10 µM amounted to 0.516%.

Turning to `CN(C)C(=O)C1OC2(CCN(C(=O)c3ccco3)CC2)c2ccccc21` (stereo not drawn), the cytotoxicity at 10 µM was determined as 4.93%.

On to `c1cncc(CNc2ccc3nc(C4CCNCC4)nn3c2)c1`, for which the cytotoxicity at 10 µM is -108%.

Consider `Cn1cc(C2(C)CN(C(=O)Nc3ccccc3F)CCO2)cn1` (stereo not drawn), for which the cytotoxicity at 10 µM is -5.23%.

As to `Cc1nnc2n1CCN(C(C(=O)N1CCCCC1)c1ccccc1)C2` (stereo not drawn), the cytotoxicity at 10 µM is -5.83%.

`CNC(=O)c1nc(CN2CCOC(Cc3ccc(F)cc3)C2)no1` (stereo not drawn): the cytotoxicity at 10 µM was -2.28%.

Regarding `CCC(CO)NCc1ccc(-c2ccccc2F)o1` (stereo not drawn), the cytotoxicity at 10 µM is -2.49%.

Consider `CN(C)CCNC(=O)C1Cc2nc(-c3ccccc3)sc2N1CC1CC1` (stereo not drawn), for which the cytotoxicity at 10 µM came out at 5.15%.

For the compound `O=C(O)c1ccn(COc2c(Cl)cccc2Cl)n1`, the cytotoxicity at 10 µM turned out to be 8.71%.

For the compound `CCNc1nnc(CCn2nc(C)c(Br)c2C)s1`, the cytotoxicity at 10 µM was found to be 2.14%.

In the case of `CN(C)C(CNC(=O)c1ncoc1-c1ccccc1)c1ccsc1` (stereo not drawn), the cytotoxicity at 10 µM is -0.303%.

Regarding `Cc1ccc(O)c(C(=O)N2CCC(CN3CCCCCC3)CC2)c1`, the cytotoxicity at 10 µM came to 5.52%.

(Values after ChEMBL document CHEMBL4513216, “Probing the Open Global Health Chemical Diversity Library for Multistage-Active Starting Points for Next-Generation Antimalarials” (ACS Infect Dis, 2020).)
